Common to all, as to format: cell-based
Assay [1] deals with T1, Mu-type opioid receptor (Homo sapiens, UniProt P35372). In words: Agonist activity at MOP (unknown origin) expressed in SH-SY5Y cell membranes co-expressing Gbeta1-RGFP protein assessed as induction of G protein activation incubated for 15 mins by BRET assay. A general note: In BRET a luciferase serves as donor, and the signal depends on an acceptor being close.
In assay [2] the target is T1, Mu-type opioid receptor. Description: Agonist activity at MOP (unknown origin) expressed in SH-SY5Y cell membranes co-expressing beta-arrestin2-RGFP protein assessed as induction of beta-arrestin2 activation incubated for 15 mins by BRET assay.
The target in assay [3] is T2, Delta-type opioid receptor (Homo sapiens, UniProt P41143). In words: Agonist activity at DOP (unknown origin) expressed in SH-SY5Y cell membranes co-expressing Gbeta1-RGFP protein assessed as induction of G protein activation incubated for 15 mins by BRET assay. In a few lines: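 Membranes (3 μg protein) from SH-SY5Y cells stably co-expressing delta-RLuc and Gβ1-RGFP, in DPBS. Ligands in PBS–BSA 0.01%, coelenterazine 5 μM final, room temperature. BRET ratio (RGFP 510 nm/RLuc 460 nm CPS minus vehicle) read 15 min after agonist. Efficacy relative to deltorphin A run on every plate; CR versus deltorphin A EC50. Five experiments in duplicate.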

Assay [4] deals with T2, Delta-type opioid receptor. Description: Agonist activity at DOP (unknown origin) expressed in SH-SY5Y cell membranes co-expressing beta-arrestin2-RGFP protein assessed as induction of beta-arrestin2 activation incubated for 15 mins by BRET assay. The method, boiled down: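 Whole SH-SY5Y cells stably co-expressing delta-RLuc and β-arrestin 2-RGFP, plated 24 h earlier (100,000 cells/well), in PBS with MgCl2 0.5 mM and CaCl2 0.9 mM. Coelenterazine 5 μM final added 15 min before reading. BRET ratio read 15 min after agonist at room temperature. Efficacy and CR relative to deltorphin A. Five experiments in duplicate.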

Assay [5] addresses T2, Delta-type opioid receptor. Description: Bias factor, selectivity for agonist activity at DOP (unknown origin) expressed in SH-SY5Y cell membranes co-expressing beta-arrestin2-RGFP protein assessed as induction of beta-arrestin2 activation to agonist activity at […] cell membranes co-expressing Gbeta1-RGFP protein assessed as induction of G protein activation. Particulars: […]. The method, boiled down: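 Concentration–response curves from delta G protein (membrane) and β-arrestin 2 (whole cell) BRET assays fitted to the Black–Leff operational model. Bias factor = Δlog(τ/KA) G protein minus Δlog(τ/KA) β-arrestin 2, with deltorphin A as the unbiased reference. Mean of at least five experiments, with 95% confidence limits.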

Assay [6] addresses T3, Nociceptin receptor (Homo sapiens, UniProt P41146). Description: Agonist activity at NOP (unknown origin) expressed in HEK293 cell membranes co-expressing Gbeta1-RGFP protein assessed as induction of G protein activation incubated for 15 mins by BRET assay. In a few lines:
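Membranes (3 μg protein) from HEK293 cells stably co-expressing NOP-RLuc and Gβ1-RGFP, in DPBS. Coelenterazine 5 μM final; ligands in PBS–BSA 0.01%. BRET ratio (RGFP 510 nm / RLuc 460 nm) read 15 min after agonist, room temperature. Values are vehicle-subtracted stimulated BRET ratio. Mean of five experiments in duplicate.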

The target in assay [7] is T3, Nociceptin receptor. In words: Agonist activity at NOP (unknown origin) […] assessed as induction of beta-arrestin2 activation incubated for 15 mins by BRET assay.
Assay [8] addresses T3, Nociceptin receptor. Description: Antagonist activity at NOP (unknown origin) expressed in HEK293 cell membranes co-expressing Gbeta1-RGFP protein assessed as reduction in N/OFQ(1-13)-NH2-induced induction of G protein activation pre-incubated for 15 mins before stimulation with N/OFQ(1-13)-NH2 for 15 mins by BRET assay. Particulars: read-out: pA2 (converted).
Assay [9] addresses T3, Nociceptin receptor. Description: Antagonist activity at NOP (unknown origin) expressed in HEK293 cell membranes co-expressing beta-arrestin2-RGFP protein assessed as reduction in N/OFQ(1-13)-NH2-induced induction of beta-arrestin2 activation pre-incubated for 15 mins before stimulation with N/OFQ(1-13)-NH2 for 15 mins by BRET assay. Particulars: read-out: pA2 (converted).

Assay [10] has as its target T3, Nociceptin receptor. In words: Bias factor, selectivity for agonist activity at NOP (unknown origin) expressed in HEK293 cell membranes co-expressing beta-arrestin2-RGFP protein assessed as induction of beta-arrestin2 activation to agonist activity at NOP (unknown origin) expressed in HEK293 cell membranes co-expressing Gbeta1-RGFP protein assessed as induction of G protein activation. The method, boiled down: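 Concentration–response curves in the NOP G protein and β-arrestin 2 BRET assays were fitted to the Black–Leff operational model. Mean of at least five experiments with 95% confidence limits.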

Calls of active or inactive are those of the source. The calls are words filed in the database; no cut-off is given here. Starred links: 1 amine or outer side, 2 acyl side, 3 side chain; linkers in the order of their positions; H or OH if unused. Positions of bridges follow the written chain, without caps; N, C: chain ends. Non-standard residues stand in square brackets, D forms with d. Residues, ends and D or L forms follow the SMILES beside them. Chains are numbered I, II in the order given. *: point of attachment. X1 = CCCCCCCCCCCCCCCC(=O)NCCCN1C(=O)CC(*)C1=O; X3 = N[C@@H](Cc1ccccc1)CN(CC(=O)[*:2])[*:1]; X2 = O=C1CC([*:1])C(=O)N1CCCC(=O)[*:2]

T2 sequence (P41143 whole entry): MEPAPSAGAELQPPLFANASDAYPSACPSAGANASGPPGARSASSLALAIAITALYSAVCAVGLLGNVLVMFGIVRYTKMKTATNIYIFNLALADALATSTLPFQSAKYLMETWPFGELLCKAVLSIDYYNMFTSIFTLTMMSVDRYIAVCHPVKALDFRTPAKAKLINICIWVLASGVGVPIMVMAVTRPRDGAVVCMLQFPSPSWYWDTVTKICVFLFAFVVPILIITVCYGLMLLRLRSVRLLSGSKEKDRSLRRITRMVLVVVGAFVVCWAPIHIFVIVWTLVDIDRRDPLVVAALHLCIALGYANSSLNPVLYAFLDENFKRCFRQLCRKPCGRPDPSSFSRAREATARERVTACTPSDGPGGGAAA
T1 sequence (P35372 whole entry): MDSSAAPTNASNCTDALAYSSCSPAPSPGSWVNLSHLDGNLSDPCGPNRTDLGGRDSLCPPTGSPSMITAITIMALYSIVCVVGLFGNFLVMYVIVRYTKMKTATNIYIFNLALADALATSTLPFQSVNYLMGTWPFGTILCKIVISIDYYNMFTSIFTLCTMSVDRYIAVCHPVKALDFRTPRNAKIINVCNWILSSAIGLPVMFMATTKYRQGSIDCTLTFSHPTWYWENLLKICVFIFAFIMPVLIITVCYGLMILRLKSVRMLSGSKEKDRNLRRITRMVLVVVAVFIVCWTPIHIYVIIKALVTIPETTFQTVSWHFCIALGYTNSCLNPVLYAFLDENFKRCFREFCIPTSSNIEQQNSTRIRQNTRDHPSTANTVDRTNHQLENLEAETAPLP
T3 sequence (P41146 whole entry): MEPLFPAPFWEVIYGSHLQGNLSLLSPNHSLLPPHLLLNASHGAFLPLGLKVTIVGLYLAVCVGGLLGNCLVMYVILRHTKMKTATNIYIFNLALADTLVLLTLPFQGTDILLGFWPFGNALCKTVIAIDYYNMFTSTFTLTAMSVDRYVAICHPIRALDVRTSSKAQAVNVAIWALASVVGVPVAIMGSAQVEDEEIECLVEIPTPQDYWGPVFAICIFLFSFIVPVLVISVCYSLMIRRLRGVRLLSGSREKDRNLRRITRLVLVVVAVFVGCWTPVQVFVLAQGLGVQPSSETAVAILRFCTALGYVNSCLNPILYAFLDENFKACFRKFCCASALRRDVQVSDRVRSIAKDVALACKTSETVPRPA

As usually defined, the EC50 is the concentration needed to bring the measured effect to its halfway point. Take `CCCCCCCCCCCCCCCC(=O)NCCCN1C(=O)CC(SC[C@H](NC(=O)[C@H](CO)NC(=O)[C@@H]2CCCN2C(=O)[C@H](Cc2ccc(O)cc2)NC(=O)CNC(=O)[C@H](Cc2ccccc2)NC(=O)[C@@H](C)NC(=O)[C@@H](N)Cc2ccc(O)cc2)C(N)=O)C1=O` (stereo partly specified): the EC50 was 0.00145 µM on Mu-type opioid receptor [1], 0.011 µM on Mu-type opioid receptor [2], 0.0589 µM in assay [3] and 0.617 µM in assay [4].
For `CCCCCCCCCCCCCCCC(=O)NCCCN1C(=O)CC(SC[C@H](NC(=O)[C@H](CC(C)C)NC(=O)[C@H](Cc2ccccc2)NC(=O)CNC(=O)CNC(=O)[C@@H](N)Cc2ccc(O)cc2)C(N)=O)C1=O` (stereo partly specified) (H-YGGFLC(X1)-NH2), the EC50 was 0.00407 µM at Mu-type opioid receptor [1], 0.229 µM at Mu-type opioid receptor [2], 0.00813 µM in assay [3] and 0.132 µM in assay [4]. Besides, the Selectivity ratio in [5] was 1.7.
As for `CSCC[C@H](NC(=O)[C@H](CC(C)C)NC(=O)[C@H](Cc1c[nH]cn1)NC(=O)[C@H](Cc1ccccc1)NC(=O)[C@@H](CCSC)NC(=O)[C@@H](N)Cc1ccc(O)cc1)C(=O)N[C@@H](CC(=O)O)C(=O)O` (H-Y[dM]FHLMD-OH), the EC50 in assay [3] was 0.0263 µM; in assay [4] it was 0.0148 µM. The Selectivity ratio in assay [5] is 0.
With `CCCCCCCCCCCCCCCC(=O)NCCCN1C(=O)CC(SC[C@H](NC(=O)[C@H](CC(=O)O)NC(=O)[C@H](CCSC)NC(=O)[C@H](CC(C)C)NC(=O)[C@H](Cc2c[nH]cn2)NC(=O)[C@H](Cc2ccccc2)NC(=O)[C@@H](CCSC)NC(=O)[C@@H](N)Cc2ccc(O)cc2)C(N)=O)C1=O` (stereo partly specified) (H-Y[dM]FHLMDC(X1)-NH2), the concentration giving a half-maximal response (EC50) is 0.0513 µM on Mu-type opioid receptor [1], 0.038 µM on Mu-type opioid receptor [2], 0.00204 µM in [3] and 0.0224 µM in [4]. Moreover, in assay [5], the Selectivity ratio amounted to 1.06.
Turning to `C[C@H](NC(=O)CNC(=O)[C@@H](NC(=O)[C@H](Cc1ccccc1)NC(=O)CNC(=O)CNC[C@@H](N)Cc1ccccc1)[C@@H](C)O)C(=O)N[C@@H](CCCN=C(N)N)C(=O)N[C@@H](CCCCN)C(=O)N[C@@H](CO)C(=O)N[C@@H](C)C(=O)N[C@@H](CCCN=C(N)N)C(=O)N[C@@H](CCCCN)C(N)=O` (H-[X3]GFTGARKSARK-NH2), on Nociceptin receptor [6], the EC50 is 0.00891 µM. Besides, the pEC50 entry at Nociceptin receptor [7] (HEK293) was “inactive”. Further, the results for the Kb on Nociceptin receptor [8] and on Nociceptin receptor [9] were 0.00589 µM and 0.0148 µM, respectively.
As for `C[C@H](NC(=O)CNC(=O)[C@@H](NC(=O)[C@H](Cc1ccccc1)NC(=O)CNC(=O)CNC(=O)[C@@H](N)Cc1ccccc1)[C@@H](C)O)C(=O)N[C@@H](CCCNC(=N)N)C(=O)N[C@@H](CCCCN)C(=O)N[C@@H](CO)C(=O)N[C@@H](C)C(=O)N[C@@H](CCCNC(=N)N)C(=O)N[C@@H](CCCCN)C(=O)N[C@@H](CSC1CC(=O)N(CCCC(=O)NCC(=O)N[C@@H](CCCCN)C(=O)NCC(=O)N[C@@H](CCCCN)C(=O)NCC(=O)N[C@@H](CCCCN)C(=O)NCC(=O)N[C@@H](CCCCN)C(=O)NCC(=O)N[C@@H](CCCCN)C(=O)NCC(=O)N[C@@H](CCCCN)C(N)=O)C1=O)C(N)=O` (stereo partly specified) (I: H-FGGFTGARKSARKC-NH2 / II: GKGKGKGKGKGK-NH2; linker I:14-II:N via X2), the values for the EC50 at Nociceptin receptor [6] and at Nociceptin receptor [7] were 0.0011 µM and 0.0145 µM, respectively. Also, the Selectivity Index at Nociceptin receptor [10] was 1.11.
For H-FGAFTGARKSARK-NH2, in that order: 0.0132 µM, 0.0288 µM and -0.21.
Consider H-FGGFAGARKSARK-NH2, for which the EC50 on Nociceptin receptor [6] was 0.0759 µM; on Nociceptin receptor [7], 0.741 µM. Further, the Selectivity Index on Nociceptin receptor [10] is 0.4.
H-FGGFTAARKSARK-NH2: the half-maximal effective concentration (EC50) is 0.0219 µM on Nociceptin receptor [6] and 0.0794 µM at Nociceptin receptor [7]. Also, at Nociceptin receptor [10], the Selectivity Index came out at 0.04.
Consider H-FGGFVGARKSARK-NH2, for which the EC50 on Nociceptin receptor [6] was 0.0115 µM; on Nociceptin receptor [7], 0.0417 µM. In addition, the Selectivity Index on Nociceptin receptor [10] worked out at 0.09.
